High-throughput results: PubChem BioAssay, several laboratories
Hits are enriched below; roughly 1.9% of the tested compounds scored in any of these assays.
proKLK7 act = proKLK7 zymogen activators, primary screen, biochemical, fluorescence intensity; purified proKLK7, EDANS-DABCYL substrate fluorescence; 100% is mature enzyme control, 0% vehicle; activation, % at 7 µM; 370,000 tested, 0.9% active; AID 652039, 2013;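 active = activation above the mean of all tested compounds plus 3 SD, computed per campaign excluding outliers beyond control limits, cut at about 13% in these data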
Target sequence (P49862 whole entry, looked up): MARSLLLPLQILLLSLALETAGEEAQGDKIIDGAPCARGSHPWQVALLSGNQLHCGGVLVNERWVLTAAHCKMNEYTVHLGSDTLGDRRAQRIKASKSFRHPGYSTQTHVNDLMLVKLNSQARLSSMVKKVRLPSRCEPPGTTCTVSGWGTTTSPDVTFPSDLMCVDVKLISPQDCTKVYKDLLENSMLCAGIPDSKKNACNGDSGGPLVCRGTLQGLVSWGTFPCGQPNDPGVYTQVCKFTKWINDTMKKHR
CR mimetic SO = reduction of superoxide in aged yeast, primary screen, HTS | 330,000 tested, 0.18% active | S. cerevisiae aged cells, superoxide DHE fluorescence; hits give low values | AID 2690, 2010 | superoxide response (% of plate mean), % at 10 µM;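 active = superoxide response under a set limit, about three screen SD below normal, cut at about 65% in these data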;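 note: yeast aged for seven days with compound at 30 °C before DHE staining; 100% = average MFI of all compound-treated wells on the plate with controls excluded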
Rce1 inhib = yeast Rce1p protease inhibitors, primary screen, biochemical, fluorescence, cell-free homogeneous | yeast membranes, quenched prenylated peptide cleavage fluorescence | calls only | 290,000 tested, 0.27% active | AID 2563, 2010;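 active = fall in fluorescence gain of 50% or more versus controls, with final raw signal at or below 3038400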;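 note: plate controls were neutral control wells for no effect and wells lacking membranes for full effect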
MIN6 prolif-1 = inducers of MIN6 beta-cell proliferation, primary screen, ATP luminescence, uHTS; 330,000 tested, 0.29% active; MIN6 cells proliferation, ATPlite luminescence, 48 h; cells starved in 0.2% serum; 100% = growth in 10% serum; proliferation, % at 10 µM;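 active = compounds whose signal lies at least 3.5 SD above the mean of all wells on their plate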;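 note: 0% = DMSO-treated cells in low-serum medium and 100% = 10% serum control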
V-ATPase pHluor = regulators of yeast V-ATPase proton pumping, primary screen, pHLuorin cytosolic pH fluorescence; 350,000 tested, 0.37% active; response, % at 10 µM; S. cerevisiae; in the data active = response mostly above about 7.3%, no sharp cut-off; inactive = mostly below about 5.4%; note: actives read high
T cell HTS = modulators of CD8 T cell-vesicle binding, primary screen, mouse 2C CD8+ T cells, flow cytometry | 2C CD8+ T cell-vesicle binding; hits give low values | response (vesicle binding), % at 7 µM | 330,000 tested, 0.068% active | AID 2052, 2009;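 active = response, share of CD8 T cells binding vesicles, and their 90th percentile fluorescence all below set limits, cut at about 80% in these data, passing the limit was not always enough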;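 note: values below 100% mean blocked vesicle binding to the CD8+ T cells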
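Incubation: binding step 1.5 h, 37 °C, antibody labelling 20 min, ice; system: murine 2C transgenic CD8+ T lymphocytes; technique: cytometric PE anti-B7-1 and Alexa647 anti-CD8 signals after 1% paraformaldehyde fixation; also added: QL9-charged Drosophila Ld/ICAM-1/B7-1 vesicles; control set: naked versus QL9-loaded vesicles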
MIN6 prolif-2 = inducers of beta-cell proliferation in MIN6, confirmation, MIN6 cells, mouse; ATPlite luminescence, 48 h; cells kept in 0.2% serum; scaled between 0.2% and 10% serum; 920 tested, under 10 active; proliferation increase, % at 50 µM; shares compounds with MIN6 prolif-1;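 active = proliferation increase above 40% at any of the four tested concentrations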
* hit, by the source's call; i = inactive; nt = no result given.

SMILES | proKLK7 act | CR mimetic SO | Rce1 inhib | MIN6 prolif-1 | V-ATPase pHluor | T cell HTS | MIN6 prolif-2
COc1ccc2c(c1)C(c1ccc(C)o1)=NNC(c1ccccc1)=N2 | 1 | 95 | i | -2 | -1 | 211 | nt
CCOc1cc(C)c(S(=O)(=O)N2CCCCC2)cc1C | 0 | 87 | i | -1 | 5 | 366 | nt
O=C(CN(Cc1ccccc1)C(=O)CNS(=O)(=O)c1ccc(Cl)cc1)NCC1CCCO1 (configuration not stated) | -1 | 96 | i | 0.0* | 1 | 233 | 2
CCN1CCN(c2nc(Nc3ccc(C)c(C)c3)nc(N)c2[N+](=O)[O-])CC1 | -1 | 86 | i | 0.0* | -1 | 142 | -6
Oc1ccccc1-c1nc(N2CCCC2)c2ccccc2n1 | 0 | 107 | i | 7.0* | 2 | 306 | 6
O=C(c1ccccc1)N1CCCC(c2ccc(Cl)cc2)=N1 | 0 | 100 | i | 5.4* | 0 | 394 | -6
COc1cc(OC)cc(C(=O)NNC(=O)c2ccc3ccccc3n2)c1 | -1 | nt | nt | -7 | -4 | nt | nt
O=C(NCc1ccco1)C1CCCN(S(=O)(=O)c2ccc([N+](=O)[O-])cc2)C1 (configuration not stated) | 0 | nt | nt | nt | nt | nt | nt
CCOc1ccc(C(=O)NCC(=O)Nc2ncccc2C)cc1OCC | 0 | 100 | i | 1 | 2 | 568 | nt
CCOc1ccccc1C(=O)NCC(=O)Nc1ncccc1C | 0 | 103 | i | 12* | 7 | 677 | -1
COc1cc2nc(Cl)nc(N3CCCCC3)c2cc1OC | 0 | 108 | nt | 7.6* | 0 | i | -3
C[C@H]1COc2cc(Br)ccc2S(=O)(=O)N1Cc1cn(CCC2OCCO2)nn1 | 0 | nt | nt | nt | nt | nt | nt
C=CCn1c(N)c(C(=O)Nc2cccc(C)c2)c2nc3ccccc3nc21 | -1 | 110 | i | -5 | -5 | 506 | nt
O=C(NCc1ccco1)c1cc2nc(-c3cccs3)cc(C(F)(F)F)n2n1 | 1 | 88 | i | 7.8* | 5 | 324 | 5
CC(=O)C1=C(C)N(Cc2ccc(Br)cc2)C(=S)NC1c1cccc(Br)c1 (configuration not stated) | 0 | nt | nt | nt | nt | nt | nt
Cc1cccc(/C=N/n2c(C3CCCCC3)n[nH]c2=S)c1 | nt | 83 | i | 6.7* | -4 | 198 | -6
CCc1nnc(NC(=O)COc2ccccc2[N+](=O)[O-])s1 | 0 | 107 | i | 4.6* | -1 | 259 | -1
CC(=O)C1=C(C)NC(=S)NC1c1ccc(F)cc1 (configuration not stated) | -1 | nt | nt | nt | nt | nt | nt
CCOC(=O)/C(C(=Nc1ccccc1)Nc1ccccc1)=C(\C)O | 0 | 103 | i | 7.0* | 1 | 244 | -5
O=S(=O)(c1ccccc1Cl)N1CCCC(c2nc(-c3cccnc3)no2)C1 (configuration not stated) | 0 | 120 | i | 7.4* | 5 | 504 | -4
Cc1cccn2c(=O)c3cc(C#N)c(=NC(=O)c4cccs4)n(CCCOC(C)C)c3nc12 | 7 | 116 | i | -2 | 1 | 352 | nt
Cc1ccc(OC(C)C(=O)Nc2ccc3c(c2)n(C)c(=O)n3C)cc1C (configuration not stated) | 0 | 94 | i | 7.8* | -2 | 504 | 0
CCOc1ccc(NC(=O)CN(C)C(=O)C2CC(=O)N(Cc3ccco3)C2)cc1OCC (configuration not stated) | 1 | 81 | nt | 9 | 1 | 168 | nt
Cc1cc(=O)n(Cc2ccccc2)c2ccccc12 | 0 | 99 | i | 9.2* | 0 | 393 | 3
